# Compound activity (PubChem)
# MrgX1 ag: agonists of human MrgX1 receptor. hit rate 0.44% among 310,000. Q96LB2. B-score at 10 µM. MrgX1-HEK293 cells, Fluo-4 calcium fluorescence, agonist mode; active compounds read high;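 active means calcium response B-score plate-corrected fluorescence ratio at least 3 library SD, with starting fluorescence B-score inside 5 SD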
#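 System: HEK293 cells stably expressing human MrgX1 receptor; Dosing: test compound in the initial addition of three; Schedule: overnight plating, then 30 min 37 °C plus 30 min room-temperature dye loading; Detection: kinetic calcium dye fluorescence, Fluo-4 NW; Controls: per-plate positive and negative controls for Z′ factor.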
# Kir21 block: inhibitors of mouse Kir2.1 inward-rectifier potassium channel. P35561. HEK293-Kir2.1, FluxOR thallium flux fluorescence; active compounds read low. B-score at 10 µM. hit rate 0.85% among 310,000. AID 1672;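 active means fluorescence ratio B-score at or below minus 3 SD of library scores, with starting-brightness B-score within 2 SD, cut at about -4.2 in these data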;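 further: channel flux triggered by added potassium and thallium sulfate stimulus; B-score of peak minus minimum fluorescence over baseline after thallium stimulus; more negative B-score means stronger Kir2.1 block with less thallium influx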
# Target sequence (P35561 whole entry, looked up): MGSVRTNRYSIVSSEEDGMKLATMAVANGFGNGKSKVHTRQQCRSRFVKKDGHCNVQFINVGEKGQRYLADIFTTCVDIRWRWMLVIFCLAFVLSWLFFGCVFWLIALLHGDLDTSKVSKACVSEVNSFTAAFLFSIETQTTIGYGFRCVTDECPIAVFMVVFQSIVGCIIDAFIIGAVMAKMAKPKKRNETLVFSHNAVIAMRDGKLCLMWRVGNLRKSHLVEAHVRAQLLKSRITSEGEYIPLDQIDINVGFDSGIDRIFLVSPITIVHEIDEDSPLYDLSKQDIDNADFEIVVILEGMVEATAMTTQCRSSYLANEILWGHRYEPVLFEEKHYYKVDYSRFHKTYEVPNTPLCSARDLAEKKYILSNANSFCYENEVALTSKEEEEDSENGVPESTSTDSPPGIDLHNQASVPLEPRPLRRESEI
# RGS4 block: human RGS4 inhibition. HEK293 M3R/RGS4 inducible, Fluo-4 calcium flux; active compounds read high; triggered by carbachol at its EC20. B-score at 10 µM. hit rate 0.45% among 310,000;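 active means B-score, a plate-corrected calcium signal, over three deviations above library mean, with baseline fluorescence within five deviations of library mean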;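 further: RGS4 expression induced by doxycycline in cells with stable M3 receptor; B-score is computed from the integrated fluorescence ratio over baseline after carbachol; higher B-score means a larger calcium signal and so more RGS4 inhibition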
# Target sequence (P49798 whole entry, looked up): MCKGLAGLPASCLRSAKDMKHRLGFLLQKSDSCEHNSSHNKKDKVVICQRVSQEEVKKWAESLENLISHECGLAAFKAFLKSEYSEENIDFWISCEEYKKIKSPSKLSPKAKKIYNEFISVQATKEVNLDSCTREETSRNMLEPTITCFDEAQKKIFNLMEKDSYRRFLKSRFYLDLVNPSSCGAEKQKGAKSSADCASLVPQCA
# RGS4 act: potentiators or activators of RGS4 | HEK293 M3R/inducible RGS4, carbachol calcium flux Fluo4; active compounds read low | B-score at 10 µM | hit rate 0.92% among 310,000 | AID 463111;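 active means B-score of the integrated calcium signal more than 4 SD below the library mean, with starting fluorescence not abnormally high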;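 further: negative B-score means reduced calcium response which marks RGS4 activation or potentiation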
#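 System – HEK293 FlpIn-TREx cells, stable M3R, doxycycline-inducible RGS4 · Reagent – ECmax carbachol challenge · Times – compound preincubation 20 min at room temperature before agonist · Technique – Fluo4 fluorescence kinetic imaging of calcium · Measure – B score of integrated Fluo4 ratio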
# MrgX1 PAM: allosterically activates human MrgX1 receptor signaling; hit rate 0.63% among 310,000; MrgX1-HEK293, Fluo-4 calcium flux, FDSS; active compounds read high; B-score at 10 µM; Q96LB2;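 active means plate-corrected calcium response at least 3 library SD above typical, normal starting fluorescence, not activating the receptor alone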;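 further: compound read alongside a low EC10 to EC30 dose of BAM8-22 agonist; peak minus trough fluorescence over baseline measured at the second addition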
# MrgX1 antagonist: blocks BAM8-22 activation of human MrgX1 receptor. MRGX1-HEK293 calcium flux, Fluo-4, BAM8-22 antagonism; active compounds read low. B-score at 10 µM. hit rate 1.3% among 310,000. Q96LB2;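 active means calcium-response B-score plate-corrected more than 3 library SD below zero, starting fluorescence within 5 deviations, no agonist response on first addition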;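 further: peak minus trough fluorescence over baseline after final BAM8-22 challenge near maximal dose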
# * marks the source's active call; other numbers are inactive results; i = inactive; . = no result given. Only some compounds are listed: those with a hit (about 4.1% of all), similar ones and a draw of the others.
SMILES,MrgX1 ag,Kir21 block,RGS4 block,RGS4 act,MrgX1 PAM,MrgX1 antagonist
CCN(CC)C(=S)NCCc1ccccc1,i,0.07,i,i,i,i
CSc1nc2c(c(=O)[nH]1)C(c1ccc(F)cc1)CC(=O)N2 (stereo unspecified),i,-0.14,i,i,i,i
CCC1Oc2ccccc2N(CC(=O)NC2CC2)C1=O (stereo unspecified),i,1.13,i,i,i,i
O=C(Cc1ccccc1)Nc1ccccc1Sc1ccccc1,i,-9.2*,i,i,i,i
Cc1cc(NCCCn2ccnc2)n2nc(C)c(-c3ccccc3)c2n1,i,-3.92,i,i,i,i
CN(C)C(=O)C(CCN1CCC(O)(c2ccc(Cl)cc2)CC1)(c1ccccc1)c1ccccc1,i,-4.9*,i,i,i,i
COC(=O)[C@@H]1C(c2c(OC)cc(OC)cc2OC)=NO[C@H]1C(=O)OC,i,2.82,i,i,i,-6.21*
O=C(N/N=C/c1ccc(-c2ccccc2[N+](=O)[O-])o1)[C@H]1C[C@@H]1c1ccccc1,i,0.04,i,i,i,i
COc1ccc(CNC(=O)c2ccc(N3CCOCC3)c([N+](=O)[O-])c2)cc1,i,-4.88*,i,i,i,i
O=C(Nc1ccccc1Sc1ccccc1)C1CCCO1 (stereo unspecified),i,-4.77*,i,i,i,i
O=C(/C=C/c1ccc(OC2CSC2)cc1)c1ccccc1,i,-1.63,i,-7.53*,i,i
Cc1ccccc1CC(=O)Nc1ccc2c(C)cc(=O)oc2c1,i,0.5,i,i,i,i
COc1ccc(NC(=O)OCCN2CCN(Cc3ccccc3)CCC2=O)cc1,i,-0.67,i,i,i,i
COC(=O)c1sc2cc([N+](=O)[O-])cc(SCC(C)C)c2c1N,i,-2.55,i,i,i,-9.24*
O=C(NCc1ccc(F)cc1)c1ccc(N2CCc3ccccc32)c([N+](=O)[O-])c1,i,-5.39*,i,i,i,i
CC(=O)NC(Cc1cccc(C)c1)C(=O)NC1CCN(c2ncccc2[N+](=O)[O-])CC1 (stereo unspecified),i,-0.69,i,i,i,-4.68*
CCNc1nc(NC(C)C)nc(N(C#N)CC(=O)OC)n1,i,-1.35,i,i,i,i
Clc1ccc(CN2CCc3c([nH]c4ccccc34)C2)cc1Cl,i,1.12,i,i,i,-4.64*
CCOc1ccc(CNCCc2ccc(S(N)(=O)=O)cc2)cc1,i,0.39,i,i,i,i
CC(=O)c1ccc(-n2cc(-c3ccc(C(C)(C)C)cc3)[n+]3c2SCCC3)cc1,i,-1.96,i,-9.63*,i,i
CC(N)=Nc1ccc([N+](=O)[O-])cc1,i,2.01,i,i,i,i
COC(=O)C1CC(c2c(OC)cc(OC)cc2OC)=NO1 (stereo unspecified),i,-0.35,i,i,i,i
O=C1c2ccc([N+](=O)[O-])cc2C(=O)N1c1ccc(Cl)cn1,i,-2.19,i,i,i,i
N=C1/C(=C/c2ccc(OCc3ccccc3)cc2)C(=O)N=C2SC(CC(=O)N3CCOCC3)=NN12,i,2.79,i,i,9.74*,i
O=C1C2C3c4ccccc4C(c4ccccc43)C2C(=O)N1CN1CCOCC1 (stereo unspecified),i,0.75,i,i,i,i
SMILES,MrgX1 ag,Kir21 block,RGS4 block,RGS4 act,MrgX1 PAM,MrgX1 antagonist
CCc1ccc(S(=O)(=O)NCCc2cn3ccc(C)cc3n2)s1,i,-8.85*,i,i,i,i
Cc1ccc(NC(=O)CSCC(=O)Nc2cc(Cl)ccc2N2CCN(C)CC2)cc1,i,-5.25*,i,i,i,i
O=S(=O)(NCc1csc(-c2ccccc2)n1)c1ccc(Cl)s1,i,-4.62*,i,i,i,i
CCOc1cccc(CN(C)CC2CCCN(CCc3ccc(Cl)cc3)C2)c1O (stereo unspecified),i,-7.33*,i,i,i,i
Nn1c(SCc2ccccc2F)nnc1-c1ccncc1,i,0.89,i,i,i,i
Cc1cc(C)n(CC(O)CN(c2ccccc2)S(=O)(=O)c2ccccc2)n1 (stereo unspecified),i,0.94,i,i,i,i
COc1cc(/C=C2/C(=O)NN(c3ccc(Cl)cc3)C2=O)cc(Br)c1O,32.7*,0.72,i,i,i,i
CC(=O)Nc1nnc(Cc2c[nH]c3ccccc23)s1,i,-0.83,i,i,i,i
CCC1CCCCN1CCCNC(=O)c1ccc2c(c1)N(Cc1c(F)cccc1Cl)C(=O)CS2 (stereo unspecified),i,0.54,i,-8.16*,i,i
O=C(COc1cccc(Cl)c1)N/N=C\c1cc2ccccc2nc1Cl,i,0.39,i,i,i,i
CNc1nnc(-c2cccc(N(C)C)c2)s1,i,-0.81,i,i,i,i
COC(=O)CCCC(=O)NC(C)c1cnn(-c2ccccc2C)c1C (stereo unspecified),i,0.47,i,i,i,i
C=C1C(=O)[C@@]23[C@H](O)C[C@@H]4C(C)(C)CC[C@H](O)[C@]4(C)[C@@H]2C[C@H](O)[C@@H]1[C@H]3O,i,-0.42,i,i,i,i
Cc1ccccc1N1CCN(Cc2c[nH]c3ccccc23)CC1,i,-5.5*,i,i,i,i
Nc1nonc1-n1nnc(C(=O)N/N=C/c2ccc(O)cc2)c1CN1CCCCCC1,i,-0.77,i,i,i,-8.63*
COc1c(-c2ccc(O)cc2)oc2cc(O)cc(O)c2c1=O,i,.,.,.,i,i
O=C(Cc1ccccc1)Nc1cccc(-c2nnc(-c3ccco3)o2)c1,i,0.93,i,i,i,i
O=C(/C=C/Nc1ccc(Br)cc1F)c1ccccc1,i,-0.03,i,i,i,-5.95*
CN1/C(=C/C=C(/C#N)C(N)=O)C(C)(C)c2ccccc21,32.8*,-2.45,i,i,i,i
CCc1noc(C)c1C(=O)N1CC(C)OC(C)C1 (stereo unspecified),i,0.72,i,i,i,i
